Compound activity deposited in PubChem by The Scripps Research Institute Molecular Screening Center.
This is a sample that favours compounds with a hit; in the whole collection about 3.2% have one here.
TRPN1 ag – zebrafish TRPN1 (NompC) channel agonism; hit rate 0.18% among 220,000; HEK293 zebrafish TRPN1-YFP, Fluo-8 calcium fluorescence; 100% = response to 87 µM carbachol; activation, % at 3 µM;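 active means activation above its plate's cutoff, the mean activation of test wells on that plate plus 3 SD, cut at about 19% in these data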;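 further: 0% = DMSO alone and 100% = 87 µM carbachol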
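Material: zebrafish TRPN1-YFP in HEK293 cells. Doses: one dose of 3 µM, 0.3% DMSO. Incubation: dye 1 h 37 °C plus 30 min RT. Measured by: intracellular calcium fluorescence with Fluo-8.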
OX1R antag-1 – antagonists of human orexin 1 receptor; O43613; hit rate 0.43% among 330,000; inhibition, % at 5 µM; CHO/OX1R cells, Fluo-8 calcium fluorescence, orexin A;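 active means inhibition above its plate's threshold, mean inhibition of all tested compounds on the plate plus 3 SD, cut at about 37% in these data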;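 further: 0% = orexin A challenge wells and 100% = SB-334867-A antagonist wells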
Target sequence (O43613 whole entry, looked up): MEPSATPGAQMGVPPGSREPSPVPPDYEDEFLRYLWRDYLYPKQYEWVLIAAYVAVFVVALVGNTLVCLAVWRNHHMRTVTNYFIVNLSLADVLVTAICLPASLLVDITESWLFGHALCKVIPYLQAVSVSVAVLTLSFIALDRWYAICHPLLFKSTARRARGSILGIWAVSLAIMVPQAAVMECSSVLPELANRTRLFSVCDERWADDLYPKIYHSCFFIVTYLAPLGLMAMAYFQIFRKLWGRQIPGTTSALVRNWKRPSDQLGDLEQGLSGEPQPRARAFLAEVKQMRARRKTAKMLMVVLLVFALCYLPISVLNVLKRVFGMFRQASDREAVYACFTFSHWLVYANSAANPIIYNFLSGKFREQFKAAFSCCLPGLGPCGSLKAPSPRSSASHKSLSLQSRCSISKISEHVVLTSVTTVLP
CHO parental Ca – counter-screen: ATP calcium response change in parental CHO cells. parental CHO-K1, ATP-induced calcium, Fluo-8 fluorescence. inhibition, % at 5.6 µM. hit rate 0.63% among 330,000. AID 463079;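 active means inhibition above that plate's mean sample inhibition plus 3 SD, cut at about 26% in these data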;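 further: 0% = ATP-challenged DMSO wells and 100% = DMSO wells without ATP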
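Assay system – parental CHO cells · Reagent – ATP stimulus · Detection – intracellular calcium via Fluo-8 no-wash fluorescent dye · Evaluation – percent inhibition of ATP-evoked calcium rise, normalized to controls · Controls – ATP wells versus no-ATP DMSO wells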
TRPML3 ag – activates the human TRPML3 channel | Q8TDD5 | HEK293 TRPML3-YFP, Fluo-8 calcium fluorescence; 100% = the carbachol control signal | activation, % at 3 µM | hit rate 0.29% among 220,000 | AID 1448;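 active means activation above its plate's cutoff, the mean activation of the plate's test wells plus 3 SD, cut at about 12% in these data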;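 further: 0% = DMSO only wells and 100% = carbachol wells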
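system = HEK293 cells stably carrying human TRPML3-YFP | doses = one concentration, 3 µM nominal, 0.3% DMSO | timing = dye loading 1 h 37 °C then 30 min ambient, 125 s read | detection = Fluo-8 calcium dye fluorescence, ex 470-495, em 515-575 nm | benchmarks = high control carbachol 87 µM, low control DMSO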
GPR7 antag – antagonists of human GPR7 (neuropeptides B/W receptor 1); GPR7-expressing cells, fluorescence antagonist assay; inhibition, % at 4.4 µM; hit rate 1.1% among 290,000; P48145; in the data active means inhibition above about 16%, passing the limit was not always enough;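 further: cells stimulated with the agonist NPW; 0% = agonist with vehicle and 100% = vehicle without agonist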
Target sequence (P48145 whole entry, looked up): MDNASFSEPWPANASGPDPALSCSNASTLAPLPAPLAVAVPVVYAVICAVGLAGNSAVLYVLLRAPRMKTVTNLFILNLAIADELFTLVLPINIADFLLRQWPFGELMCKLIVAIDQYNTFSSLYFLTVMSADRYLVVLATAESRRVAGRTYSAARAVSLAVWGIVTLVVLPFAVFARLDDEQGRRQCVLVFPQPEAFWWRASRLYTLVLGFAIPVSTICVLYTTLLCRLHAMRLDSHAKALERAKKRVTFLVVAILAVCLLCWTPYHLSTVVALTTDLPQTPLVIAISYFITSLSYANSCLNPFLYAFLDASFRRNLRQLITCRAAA
OX1R antag-2 – OX1R (human) antagonism. O43613. OX1R-expressing cells, FRET antagonist read-out. inhibition, % at 6.6 µM. hit rate 1.8% among 330,000. AID 485270; in the data active means inhibition mostly above about 38%, no sharp cut-off; inactive means mostly below about 40%;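 further: 0% = agonist challenge alone and 100% = reference antagonist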
OX1R HTRF conf – confirmation of human orexin 1 receptor antagonists, HTRF format; shares compounds with OX1R antag-2; inhibition, % at 6.6 µM; OX1R-expressing cells, HTRF antagonist assay; hit rate 49% among 1,800; AID 492964; in the data active means inhibition above about 55%;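 further: CHO cells expressing OX1R stimulated with orexin A at about EC80; 0% = agonist challenge alone and 100% = reference antagonist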
CHO-K1 HTRF cnt – signal in parental CHO-K1 cells, OX1R antagonist counter-screen; shares compounds with OX1R antag-2; inhibition, % at 6.6 µM; HTRF counterscreen; hit rate 48% among 1,800; in the data active means inhibition above about 17%;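 further: 0% = agonist challenge with vehicle and 100% = vehicle alone without agonist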
The depositor's hits bear a star; nt = no result shown.

SMILES | TRPN1 ag | OX1R antag-1 | CHO parental Ca | TRPML3 ag | GPR7 antag | OX1R antag-2 | OX1R HTRF conf | CHO-K1 HTRF cnt
Cc1cccc(OCCOC(=O)c2c(-c3ccccc3)noc2C)c1 | nt | -20 | -19 | nt | -13 | 25 | nt | nt
COc1ccc(NC(=O)C2CCCCN2S(=O)(=O)c2ccc(F)cc2)cc1 (stereo unspecified) | 1 | -17 | -11 | 0 | -10 | 87* | 42 | 10
Cn1cc([N+](=O)[O-])c(C(=O)N/N=C/c2ccc([N+](=O)[O-])cc2)n1 | 0 | -17 | -13 | 1 | -10 | 110* | 49 | 58*
COCCNC(=O)Cn1ccc2cc(S(=O)(=O)N3CCCCC3)ccc21 | nt | -11 | -11 | nt | -4 | 13 | nt | nt
COc1cccc(CCc2nnc(CCC(=O)NC(C)c3c(C)nn(C)c3C)o2)c1 (stereo unspecified) | 0 | -22 | -21 | 1 | -6 | 3 | nt | nt
O=C(O)CC12CC3CC(C1)CC(n1cncn1)(C3)C2 | 1 | 11 | -4 | 1 | -2 | 22 | nt | nt
CC(=O)N1c2ccc(S(=O)(=O)N3CCC(C(=O)N4CC(C)CC(C)C4)CC3)cc2CC1C (stereo unspecified) | nt | -31 | -24 | nt | 4 | 4 | nt | nt
Cc1[nH]n(-c2ncc(-c3ccccc3)s2)c(=O)c1C(c1ccc(Br)cc1)C(C#N)C#N (stereo unspecified) | 0 | 14 | -10 | 0 | -10 | -1 | nt | nt
O=[N+]([O-])c1nn(-c2ccc(Cl)cc2)n(O)c1=NCc1ccncc1 | -1 | -21 | -16 | -1 | 8 | 84* | 41 | 54*
CCCC(=O)Nc1ccc(C(=O)NNC(=S)NC(=O)c2cccs2)cc1 | -2 | -34 | -6 | -1 | -1 | -5 | nt | nt
N=c1n(CCN2CCCC2)c2ccccc2n1CC(O)c1ccco1 (stereo unspecified) | 0 | 4 | 0 | 0 | -11 | 3 | nt | nt
CCOC(=O)c1cccc(NC(=O)CCCn2c(=O)c3cccn3c3cccnc32)c1 | nt | -9 | -23 | nt | -3 | 80* | 80* | 8
Cc1noc(C)c1S(=O)(=O)Nc1ccc(O)c2c(=O)cc(-c3ccccc3Cl)oc12 | nt | 25 | -7 | nt | nt | 85* | 93* | 1
COc1ccc(NC(=O)Cn2c(=O)cnc3ccccc32)cc1S(=O)(=O)N1CCCCC1 | nt | -9 | -9 | nt | nt | 11 | nt | nt
CCOC(=O)C1(CC)NC(c2cccc(F)c2)C2C(=O)N(CC)C(=O)C21 (stereo unspecified) | 2 | -6 | -3 | 0 | 10 | 89* | 11 | -2
C=CCNC(=O)CCC(=O)NNc1nc2ccccc2c2nc(-c3ccccc3)nn12 | 1 | 27 | -5 | 1 | -2 | 84* | 86* | 6
NC(=O)c1ccc(N=C2C(=O)Nc3ccc([N+](=O)[O-])cc32)cc1 | 1 | -8 | -12 | 0 | 8 | 84* | 64* | 72*
CCOC(=O)c1sc(NC(=O)c2ccc(C)s2)cc1C | -1 | 2 | 3 | 0 | -1 | 79* | 46 | 13
Cc1ccc(C(=O)/C=C2\NCC(C)NC2=O)cc1 (stereo unspecified) | -2 | -17 | -14 | -1 | 2 | 78* | 40 | 18*
O=C(C1CCCO1)N1CCN(S(=O)(=O)c2cccc3nsnc23)CC1 (stereo unspecified) | 2 | -12 | -8 | 1 | -5 | 96* | 41 | 56*
O=C1c2cccc3cccc(c23)C(=O)N1/N=C/c1ccc(O)cc1O | 0 | -7 | -1 | 2 | -3 | 99* | 41 | 64*
COc1ccc(NC(=O)[C@H](Cc2c[nH]c3ccccc23)NC(=O)[C@@H]2Cc3ccccc3CN2)cc1 | nt | -27 | -19 | nt | 3 | 10 | nt | nt
COCCN1Cc2cccc(C(=O)Nc3cccc(-c4nc5ccccc5[nH]4)c3)c2C1=O | 1 | -3 | -14 | 1 | 11 | 86* | 60* | 3
O=C(O)c1cc([N+](=O)[O-])c(Sc2nc3ccccc3[nH]2)c([N+](=O)[O-])c1 | nt | 2 | 0 | nt | 6 | 19 | nt | nt
C=CCn1cc(/C=C/c2cc[n+](C)cc2)c2ccccc21 | nt | 8 | 0 | nt | -16 | 87* | 33 | 33*
SMILES | TRPN1 ag | OX1R antag-1 | CHO parental Ca | TRPML3 ag | GPR7 antag | OX1R antag-2 | OX1R HTRF conf | CHO-K1 HTRF cnt
COCCC(=O)N1CCC(Oc2ccc(C(=O)N3CCCCC3COC)cc2)CC1 (stereo unspecified) | nt | -15 | -5 | nt | -4 | 9 | nt | nt
O=C(NCc1ccccn1)c1ccc(NS(=O)(=O)c2ccccc2)cc1 | nt | 11 | 4 | nt | 3 | 16 | nt | nt
Cc1ccc2c(c1)c(C)c(C)n2CC(O)Cn1nc(C)cc1C (stereo unspecified) | 0 | -7 | -23 | 1 | -3 | 28 | nt | nt
Cc1ccc(N2C(=O)c3ccc(C(=O)NCCN4CCOCC4)cc3C2=O)cc1 | 1 | -12 | -6 | 0 | -2 | 82* | 51 | 44*
Nc1nnc(-c2cccc([N+](=O)[O-])c2)s1 | 0 | -4 | -6 | 0 | -6 | 111* | 35 | 40*
Clc1ccc(C[n+]2cc(-c3ccccc3)n3c2CCC3)cc1Cl | -1 | -9 | -3 | -1 | 5 | -5 | nt | nt
Cc1c(N=C2N=C(NC(=O)Nc3ccc(Cl)cc3)c3ccccc32)c(=O)n(-c2ccccc2)n1C | 0 | -29 | -16 | 0 | -7 | 24 | nt | nt
Cc1ccc([C@@H]2CC=C(C(=O)O)[C@H](c3ccc(Cl)cc3)N2S(=O)(=O)c2ccc(C)cc2)cc1 | nt | -17 | -8 | nt | nt | 46 | nt | nt
O=[N+]([O-])c1ccc2c(c1)nc1n2CCN(CC2CCCO2)C1 (stereo unspecified) | 0 | -14 | -8 | 1 | -7 | 81* | 43 | 27*
CC(C)c1ccc(C(C(=O)NC2CCCCC2)N(C(=O)c2csnn2)C2CC2)cc1 (stereo unspecified) | nt | -35 | -16 | nt | 9 | 23 | nt | nt
CNC(=O)c1nc(C)n(-c2ccc([N+](=O)[O-])cc2)n1 | 1 | 1 | -8 | -1 | -8 | 46 | nt | nt
C=CCN1C(=O)CSc2ccc(C(=O)NC3CCCCC3)cc21 | nt | -12 | -13 | nt | -1 | 7 | nt | nt
O=C(CSC(=S)N1CCOCC1)c1cc2ccccc2oc1=O | nt | -24 | -11 | nt | 5 | 8 | nt | nt
O=C(Nc1ccccc1C(F)(F)F)C1CCN(C(=O)Cc2ccccc2)CC1 | nt | -19 | 3 | nt | -14 | 26 | nt | nt
O=C(O)CCCCCNS(=O)(=O)c1cccc2nsnc12 | 1 | -16 | -5 | 1 | -12 | 52 | nt | nt
